pIC50: −log10 of the molar value. Values after ≈ are worked out from the molar mass of the structure shown. Active and inactive are the calls of the source. The rule behind the calls is not given here.
Assays:
PANC-1 [1] = assay: Induction of apoptosis in human PANC1 cells assessed as dead cells at 2 uM after 24 hrs by annexin V/propidium iodide staining-based flow cytometric method (reference value: 0.60%); assay type: functional
MCF7 = assay: Antiproliferative activity against human MCF7 cells after 48 hrs by MTT assay; assay type: functional, cell-based; conditions: MCF7, 48 h
In short: (§1)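 Cells were seeded at 5×10^5 cells/mL overnight and exposed to graded compound concentrations for 48 h. MTT (5 mg/mL stock) was added for 4 h at 37 °C, and formazan was dissolved in DMSO. Absorbance was read at 570 nm. IC₅₀ was fitted from the curves; values are mean ± SD, n = 3.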

PANC-1 [2] = assay: Induction of apoptosis in human PANC1 cells assessed as viable cells at 1 uM after 24 hrs by annexin V/propidium iodide staining-based flow cytometric method (reference value: 89.5%); assay type: functional; conditions: PANC-1, 24 h, read-out: Activity
Mus musculus [3] = assay: Toxicity in nude mouse xenografted with human PANC1 cells assessed as effect on quality of life at 15 to 60 mg/kg, ip administered every 2 days for 21 days measured during compound dosing; assay type: organism-based; conditions: in vivo
In short: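 Female nude mice were implanted s.c. in the right flank with 1×10^7 PANC-1 cells. After 4 weeks, mice with tumours averaging 100 mm³ were randomized into five groups. They were dosed i.p. at 15, 30 or 60 mg/kg every two days for 21 days and monitored for toxicity, tumour growth and body weight.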

PANC-1 [4] = assay: Antitumor activity against human PANC1 cells xenografted in nude mouse assessed as inhibition of tumor weight at 60 mg/kg, ip administered every 2 days for 21 days relative to vehicle-treated control; assay type: functional; conditions: PANC-1, ip
In short: (§2)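 Female nude mice received 1×10^7 PANC-1 cells subcutaneously in the right flank. After 4 weeks, mice bearing tumors averaging 100 mm³ were randomized into five groups. Dosing was 15, 30 or 60 mg/kg i.p. every two days for 21 days. Tumor volume = width² × length/2; tumors were weighed at sacrifice, and body weight was monitored.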

[5] = Half life in rat at 10 mg/kg, po after 0.083 to 24 hrs by LC-MS/MS method; assay type: ADME, organism-based; conditions: in vivo
PANC-1 [6] = assay: Induction of apoptosis in human PANC1 cells assessed as early apoptotic cells at 0.1 uM after 24 hrs by annexin V/propidium iodide staining-based flow cytometric method (reference value: 7.25%); assay type: functional
[7] = Cmax in rat at 10 mg/kg, iv after 0.083 to 24 hrs by LC-MS/MS method; assay type: ADME, organism-based; parameters: dose 10 mg/kg, route intravenous; conditions: in vivo
[8] = Intrinsic aqueous solubility of the compound; assay type: physicochemical; conditions: read-out: Intrinsic_solubility
In short: (§3)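 Intrinsic aqueous solubility and log D at pH 7.4 were measured on a pION Gemini Profiler.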

PANC-1 [9] = assay: Induction of apoptosis in human PANC1 cells assessed as dead cells at 1 uM after 24 hrs by annexin V/propidium iodide staining-based flow cytometric method (reference value: 0.60%); assay type: functional
PANC-1 [10] = assay: Induction of apoptosis in human PANC1 cells assessed as dead cells at 0.1 uM after 24 hrs by annexin V/propidium iodide staining-based flow cytometric method (reference value: 0.60%); assay type: functional
Mus musculus [11] = assay: Effect on HIF-1alpha expression in human PANC1 cells xenografted in nude mouse at 15 to 60 mg/kg, ip administered every 2 days for 21 days by immunohistochemical method; assay type: functional, organism-based
In short: (§4)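 Tumors came from the PANC-1 nude-mouse xenografts dosed at 15, 30 or 60 mg/kg i.p. every two days for 21 days. Tumor sections were stained immunohistochemically with antibodies against CD31, HIF-1α and VEGF.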

PANC-1 [12] = assay: Antitumor activity against human PANC1 cells xenografted in nude mouse assessed as inhibition of tumor weight at 15 mg/kg, ip administered every 2 days for 21 days relative to vehicle-treated control; assay type: functional; conditions: PANC-1, ip; in short: as §2
PANC-1 [13] = assay: Induction of apoptosis in human PANC1 cells assessed as viable cells at 0.1 uM after 24 hrs by annexin V/propidium iodide staining-based flow cytometric method (reference value: 89.5%); assay type: functional; conditions: PANC-1, 24 h, read-out: Activity
MDA-MB-231 = assay: Antiproliferative activity against human MDA-MB-231 cells after 48 hrs by MTT assay; assay type: functional, cell-based; conditions: MDA-MB-231, 48 h; in short: as §1
[14] = molecular target: Hypoxia-inducible factor 1-alpha (Homo sapiens) (UniProt Q16665); assay: Inhibition of HIF-1alpha in human PANC1 cells assessed as downregulation of VEGF mRNA levels under hypoxia condition after 24 hrs by qRT-PCR method; assay type: cell-based
Chain of Hypoxia-inducible factor 1-alpha (Homo sapiens) (Q16665 whole entry, looked up): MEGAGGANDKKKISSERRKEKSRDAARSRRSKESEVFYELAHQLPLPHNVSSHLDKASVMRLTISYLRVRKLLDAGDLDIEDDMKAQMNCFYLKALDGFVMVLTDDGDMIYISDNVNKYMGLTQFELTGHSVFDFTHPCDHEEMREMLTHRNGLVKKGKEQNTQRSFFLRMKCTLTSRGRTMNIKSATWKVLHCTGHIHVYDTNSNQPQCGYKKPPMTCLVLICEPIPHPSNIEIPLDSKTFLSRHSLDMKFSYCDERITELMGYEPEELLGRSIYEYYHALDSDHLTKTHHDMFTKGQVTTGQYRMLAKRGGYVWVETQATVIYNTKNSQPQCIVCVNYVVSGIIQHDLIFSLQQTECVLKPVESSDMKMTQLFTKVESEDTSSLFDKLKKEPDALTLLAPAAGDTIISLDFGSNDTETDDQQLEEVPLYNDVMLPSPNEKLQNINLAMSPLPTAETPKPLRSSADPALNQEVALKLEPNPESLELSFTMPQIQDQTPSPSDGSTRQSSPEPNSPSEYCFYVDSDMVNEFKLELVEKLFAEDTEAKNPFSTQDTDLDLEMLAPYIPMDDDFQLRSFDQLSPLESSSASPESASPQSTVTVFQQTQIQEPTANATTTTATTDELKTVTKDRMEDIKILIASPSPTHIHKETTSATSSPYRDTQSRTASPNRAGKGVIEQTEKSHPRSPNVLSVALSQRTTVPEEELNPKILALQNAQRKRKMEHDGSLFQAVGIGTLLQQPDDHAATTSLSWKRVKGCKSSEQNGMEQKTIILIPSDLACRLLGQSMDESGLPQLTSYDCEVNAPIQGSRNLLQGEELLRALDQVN
In short: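 PANC-1 cells were exposed to hypoxia (1% O₂, 94% N₂, 5% CO₂, 37 °C) for 24 h with compound treatment. VEGF mRNA was measured by real-time qRT-PCR.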

Mus musculus [15] = assay: Downregulation of CD31 expression in human PANC1 cells xenografted in nude mouse at 15 to 60 mg/kg, ip administered every 2 days for 21 days by immunohistochemical method; assay type: functional, organism-based; in short: as §4
PANC-1 [16] = assay: Induction of apoptosis in human PANC1 cells assessed as viable cells at 2 uM after 24 hrs by annexin V/propidium iodide staining-based flow cytometric method (reference value: 89.5%); assay type: functional; conditions: PANC-1, 24 h, read-out: Activity
PANC-1 [17] = assay: Antitumor activity against human PANC1 cells xenografted in nude mouse assessed as decrease in tumor volume at 15 to 60 mg/kg, ip administered every 2 days for 21 days; assay type: functional, organism-based; in short: as §2
PANC-1 [18] = assay: Induction of apoptosis in human PANC1 cells assessed as late apoptotic cells at 2 uM after 24 hrs by annexin V/propidium iodide staining-based flow cytometric method (reference value: 2.65%); assay type: functional
PANC-1 [19] = assay: Antitumor activity against human PANC1 cells xenografted in nude mouse assessed as inhibition of tumor weight at 30 mg/kg, ip administered every 2 days for 21 days relative to vehicle-treated control; assay type: functional; conditions: PANC-1, ip; in short: as §2
[20] = Plasma concentration in rat at 10 mg/kg, iv after 36 hrs by LC-MS/MS method; assay type: ADME, organism-based
In short: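 Rats, n = 6 per group, each given a single 10 mg/kg dose. Blood was collected into heparinized tubes and centrifuged at 4 °C and 8000 rpm for 5 min. Plasma was analysed by LC–MS/MS.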

PANC-1 [21] = assay: Induction of apoptosis in human PANC1 assessed as decrease in PARP levels at 0.1 to 1 uM after 24 hrs by Western blot method; assay type: functional, cell-based
In short: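 PANC-1 cells were treated with graded compound concentrations for 24 h, then lysed. Proteins were separated by SDS-PAGE and blotted to PVDF. Blots were probed for PARP, cleaved PARP, caspase-3, cleaved caspase-3, caspase-9 and cleaved caspase-9, with GAPDH as loading control, and read by infrared imaging. Bands were quantified by densitometry as ratios normalized to GAPDH.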

Mus musculus [22] = assay: Downregulation of VEGF expression in human PANC1 cells xenografted in nude mouse at 15 to 60 mg/kg, ip administered every 2 days for 21 days by immunohistochemical method; assay type: functional, organism-based; in short: as §4
[23] = Half life in rat at 10 mg/kg, ip after 0.083 to 24 hrs by LC-MS/MS method; assay type: ADME, organism-based; conditions: in vivo
[24] = Effective permeability of the compound at pH 7.4 by PAMPA; assay type: ADME; conditions: read-out: Peff
In short: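 Effective permeability was measured by double-sink PAMPA on a pION PAMPA Explorer.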

HCT-116 = assay: Antiproliferative activity against p53-deficient human HCT116 cells after 48 hrs by MTT assay; assay type: functional, cell-based; conditions: HCT-116, 48 h; in short: as §1
[25] = Distribution co-efficient, log D of the compound at pH 7.4; assay type: physicochemical; conditions: buffer; in short: as §3

## Cc1c(C(=O)NC2CCN(C)CC2)oc2ccc(N(Cc3ccc(Br)cc3)S(=O)(=O)c3ccc(Br)cc3)cc12
PANC-1 [1]
  Activity: 0.45%
MCF7
  pIC50: 5.62
PANC-1 [2]
  viability at 1 µM: 50.6%
Mus musculus [3]
  Activity: Non-Toxic
PANC-1 [4]
  inhibition in vivo at 60 mg/kg: 75.8%
[5]
  half-life: 6.63 h
PANC-1 [6]
  Activity: 4.45%
[7]
  Cmax: 3100 ng/mL
[8]
  solubility: 30.2 µg/mL (≈ 44.7 µM)
PANC-1 [9]
  Activity: 0.2%
PANC-1 [10]
  Activity: 0.8%
Mus musculus [11]
  Activity: inactive
PANC-1 [12]
  inhibition in vivo at 15 mg/kg: 39%
PANC-1 [13]
  viability at 0.1 µM: 85.5%
MDA-MB-231
  pIC50: 5.72
[14]
  inhibition: Dose-dependent effect
Mus musculus [15]
  Activity: Active
PANC-1 [16]
  viability at 2 µM: 44.7%
PANC-1 [17]
  Activity: Active
PANC-1 [18]
  Activity: 51.15%
PANC-1 [19]
  inhibition in vivo at 30 mg/kg: 66.4%
[20]
  concentration at 36 h: > 10 ng/mL
PANC-1 [21]
  Activity: Active
Mus musculus [22]
  Activity: Active
[23]
  half-life: 7.09 h
[24]
  Papp: 6.54 ×10⁻⁶ cm/s
HCT-116
  pIC50: 5.79
[25]
  logD: 3.15
